Assay results published in publication PMC4222540 (Biochemistry, 2014).

Legend:
[1] = target: T1, cPAH D139A (Chromobacterium violaceum, UniProt P30967, D139A); test: Steady-state kinetics of phenylalanine hydroxylation; assay type: biochemical; conditions: read-out: KM (DMPH), DMPH4 varied at saturated Phe (1 mM), 20 °C, pH 7.4
T1 sequence (P30967 1-297 D139A): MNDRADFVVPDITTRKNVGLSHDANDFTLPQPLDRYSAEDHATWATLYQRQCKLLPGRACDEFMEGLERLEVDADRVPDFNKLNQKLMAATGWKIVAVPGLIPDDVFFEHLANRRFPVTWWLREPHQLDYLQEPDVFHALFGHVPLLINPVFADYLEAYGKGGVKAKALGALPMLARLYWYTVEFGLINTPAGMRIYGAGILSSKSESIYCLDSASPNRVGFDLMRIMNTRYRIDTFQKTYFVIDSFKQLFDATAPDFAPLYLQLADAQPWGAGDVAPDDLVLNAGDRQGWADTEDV

[2] = target: T2, cPAH D139N (Chromobacterium violaceum, UniProt P30967, D139N); test: as above; assay type: biochemical; conditions: read-out: KM (DMPH), DMPH4 varied at saturated Phe (1 mM), 20 °C, pH 7.4
T2 sequence (P30967 1-297 D139N): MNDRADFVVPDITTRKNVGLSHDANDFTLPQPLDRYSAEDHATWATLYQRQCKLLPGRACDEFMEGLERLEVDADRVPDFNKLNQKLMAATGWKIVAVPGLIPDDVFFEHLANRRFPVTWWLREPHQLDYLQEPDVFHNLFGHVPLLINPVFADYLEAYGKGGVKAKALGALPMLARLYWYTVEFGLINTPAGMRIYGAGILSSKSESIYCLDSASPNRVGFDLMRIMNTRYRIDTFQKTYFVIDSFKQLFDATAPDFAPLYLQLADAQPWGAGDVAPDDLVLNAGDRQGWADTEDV

[3] = target: T3, cPAH D139E (Chromobacterium violaceum, UniProt P30967, D139E); test: as above; assay type: biochemical; conditions: read-out: KM (DMPH), DMPH4 varied at saturated Phe (1 mM), 20 °C, pH 7.4
T3 sequence (P30967 1-297 D139E): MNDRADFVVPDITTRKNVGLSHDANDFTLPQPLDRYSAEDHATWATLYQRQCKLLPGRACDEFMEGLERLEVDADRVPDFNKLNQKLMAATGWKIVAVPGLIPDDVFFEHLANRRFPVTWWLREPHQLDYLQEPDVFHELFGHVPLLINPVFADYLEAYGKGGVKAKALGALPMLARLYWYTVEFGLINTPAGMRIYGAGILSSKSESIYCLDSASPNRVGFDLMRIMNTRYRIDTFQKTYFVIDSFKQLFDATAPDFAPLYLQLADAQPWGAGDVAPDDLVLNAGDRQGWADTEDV

[4] = target: T2, cPAH D139N; test: ITC, Fe; assay type: binding; conditions: anaerobic, 25 °C, 2.5 mM TCEP
Method in brief: (§1)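 Untagged cPAH (wild type or Asp139 point mutant), expressed from pET3a and purified by anion-exchange and size-exclusion chromatography, in apo form. Anaerobic ITC under argon at 25 °C: 500 μM ferrous ammonium sulfate in dialysis buffer with 2.5 mM TCEP titrated into 50 μM protein containing 2.5 mM TCEP. 18 injections of 2 μL, 180 s apart.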

[5] = target: T1, cPAH D139A; test: ITC, Fe; assay type: binding
Method in brief: as §1

[6] = target: T4, wild-type cPAH (Chromobacterium violaceum, UniProt P30967); test: ITC, Fe; assay type: binding; conditions: anaerobic, 25 °C, 2.5 mM TCEP
T4 sequence (P30967 1-297): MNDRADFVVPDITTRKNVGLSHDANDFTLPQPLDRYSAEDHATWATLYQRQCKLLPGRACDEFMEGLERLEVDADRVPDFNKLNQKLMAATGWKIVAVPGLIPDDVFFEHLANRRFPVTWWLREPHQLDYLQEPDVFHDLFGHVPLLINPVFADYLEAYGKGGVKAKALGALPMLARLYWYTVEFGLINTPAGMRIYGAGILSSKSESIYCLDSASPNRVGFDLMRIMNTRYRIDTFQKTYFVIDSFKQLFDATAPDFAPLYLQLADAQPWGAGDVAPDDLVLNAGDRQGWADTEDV
Method in brief: as §1

[7] = target: T5, cPAH D139K (Chromobacterium violaceum, UniProt P30967, D139K); test: ITC, Fe; assay type: binding
T5 sequence (P30967 1-297 D139K): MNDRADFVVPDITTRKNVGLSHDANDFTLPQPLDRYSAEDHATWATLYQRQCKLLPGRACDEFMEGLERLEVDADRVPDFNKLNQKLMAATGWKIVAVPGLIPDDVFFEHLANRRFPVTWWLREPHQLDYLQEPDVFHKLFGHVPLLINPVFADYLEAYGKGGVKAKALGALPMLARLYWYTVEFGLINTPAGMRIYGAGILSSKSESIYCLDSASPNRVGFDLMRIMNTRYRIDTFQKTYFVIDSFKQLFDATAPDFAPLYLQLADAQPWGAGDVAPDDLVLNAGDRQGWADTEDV
Method in brief: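 Untagged apo cPAH D139K, purified by anion-exchange and size-exclusion chromatography. Anaerobic ITC under argon at 25 °C with 2.5 mM TCEP in titrant and in 50 μM protein. FeSO4 titrated at 10-fold excess (500 μM) and again at 20-fold excess over protein. 18 injections of 2 μL, 180 s apart.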

[8] = target: T3, cPAH D139E; test: ITC, Fe; assay type: binding
Method in brief: as §1

[9] = Steady-state kinetics: turnover; assay type: biochemical, Chromobacterium violaceum; conditions: for fold lower kcat relative to wild-type cPAH / kcat: enzyme variant as labelled; for kcat: DMPH4 cofactor, 20 °C, pH 7.4
Method in brief: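 Phenylalanine hydroxylation followed by tyrosine formation at 275 nm (ε275 = 1405 L mol−1 cm−1) at 20 ± 1 °C. Enzyme ranged from 1 μM (wild type) to 30 μM (D139A), with 5-fold molar excess of ferrous ammonium sulfate, 5 mM DTT and 1000 units/mL catalase in 0.1 M O2-saturated Na-HEPES, pH 7.4. DMPH4 was varied at 1 mM Phe, and Phe was varied at 350 μM DMPH4. Triplicates were fit to Michaelis–Menten and reported as mean ± SD of three independent experiments.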

[10] = 20-fold excess of FeSO4, anaerobic, 25 °C, 2.5 mM TCEP

## CC1Nc2nc(N)[nH]c(=O)c2NC1C (centres unmarked) [DMPH, 6,7-dimethyl-5,6,7,8-tetrahydropterine]
[1]
  Km: 254 ± 47 µM
[2]
  Km: 262 ± 41 µM
[3]
  Km: 236 ± 38 µM

## O=S(=O)([O-])[O-].O=S(=O)([O-])[O-].[Fe+2].[NH4+].[NH4+] [Fe(II), ferrous ammonium sulfate]
[4]
  Kd: 139 ± 60 nM
  N (ITC stoichiometry): 0.7
  ΔH: –4.5 ± 0.3 kcal mol^–1
  ΔS: 16 cal mol^–1
[5]
  fold increase in Kd for iron vs wild type: ~6 fold
[5]; anaerobic, 25 °C, 2.5 mM TCEP
  Kd: 944 ± 170 nM
  N (ITC stoichiometry): 0.9
  ΔH: –2.5 ± 0.1 kcal mol^–1
  ΔS: 19 cal mol^–1
[6]
  Kd: 151 ± 30 nM
  N (ITC stoichiometry): 0.8
  ΔH: –4.0 ± 0.1 kcal mol^–1
  ΔS: 18 cal mol^–1
[7]
  fold reduction in binding affinity for iron vs wild type: ~500 fold
[7]; 10-fold excess of FeSO4 (500 µM)
  iron binding (ITC isotherm): no binding was observed
[7]; [10]
  Kd: 76500 ± 700 nM
  N (ITC stoichiometry): 1
  ΔH: 1.4 ± 0.6 kcal mol^–1
  ΔS: 23 cal mol^–1
[8]
  fold increase in Kd for iron vs wild type: ~4 fold
[8]; anaerobic, 25 °C, 2.5 mM TCEP
  Kd: 479 ± 170 nM
  N (ITC stoichiometry): 0.8
  ΔH: –1.5 ± 0.1 kcal mol^–1
  ΔS: 24 cal mol^–1

B1: D139N (protein, UniProt P30967 1-297, looked up, variant D139N)
Phenylalanine-4-hydroxylase: MNDRADFVVPDITTRKNVGLSHDANDFTLPQPLDRYSAEDHATWATLYQRQCKLLPGRACDEFMEGLERLEVDADRVPDFNKLNQKLMAATGWKIVAVPGLIPDDVFFEHLANRRFPVTWWLREPHQLDYLQEPDVFHNLFGHVPLLINPVFADYLEAYGKGGVKAKALGALPMLARLYWYTVEFGLINTPAGMRIYGAGILSSKSESIYCLDSASPNRVGFDLMRIMNTRYRIDTFQKTYFVIDSFKQLFDATAPDFAPLYLQLADAQPWGAGDVAPDDLVLNAGDRQGWADTEDV
[9]
  fold lower kcat relative to wild-type cPAH: ~16 fold
  kcat: 1.2 ± 0.1 s^–1

B2: D139E (protein, UniProt P30967 1-297, looked up, variant D139E)
Phenylalanine-4-hydroxylase: MNDRADFVVPDITTRKNVGLSHDANDFTLPQPLDRYSAEDHATWATLYQRQCKLLPGRACDEFMEGLERLEVDADRVPDFNKLNQKLMAATGWKIVAVPGLIPDDVFFEHLANRRFPVTWWLREPHQLDYLQEPDVFHELFGHVPLLINPVFADYLEAYGKGGVKAKALGALPMLARLYWYTVEFGLINTPAGMRIYGAGILSSKSESIYCLDSASPNRVGFDLMRIMNTRYRIDTFQKTYFVIDSFKQLFDATAPDFAPLYLQLADAQPWGAGDVAPDDLVLNAGDRQGWADTEDV
[9]
  fold lower kcat relative to wild-type cPAH: 10 fold
  kcat: 1.9 ± 0.1 s^–1

B3: D139K (protein, UniProt P30967 1-297, looked up, variant D139K)
Phenylalanine-4-hydroxylase: MNDRADFVVPDITTRKNVGLSHDANDFTLPQPLDRYSAEDHATWATLYQRQCKLLPGRACDEFMEGLERLEVDADRVPDFNKLNQKLMAATGWKIVAVPGLIPDDVFFEHLANRRFPVTWWLREPHQLDYLQEPDVFHKLFGHVPLLINPVFADYLEAYGKGGVKAKALGALPMLARLYWYTVEFGLINTPAGMRIYGAGILSSKSESIYCLDSASPNRVGFDLMRIMNTRYRIDTFQKTYFVIDSFKQLFDATAPDFAPLYLQLADAQPWGAGDVAPDDLVLNAGDRQGWADTEDV
[9]; nonenzymatic amounts of protein required for minimal tyrosine formation
  catalytic activity (hydroxylation of phenylalanine to tyrosine): inactive

B4: wild type: wild-type phenylalanine hydroxylase from Chromobacterium violaceum (cPAH) (protein, UniProt P30967 1-297, looked up)
Phenylalanine-4-hydroxylase: MNDRADFVVPDITTRKNVGLSHDANDFTLPQPLDRYSAEDHATWATLYQRQCKLLPGRACDEFMEGLERLEVDADRVPDFNKLNQKLMAATGWKIVAVPGLIPDDVFFEHLANRRFPVTWWLREPHQLDYLQEPDVFHDLFGHVPLLINPVFADYLEAYGKGGVKAKALGALPMLARLYWYTVEFGLINTPAGMRIYGAGILSSKSESIYCLDSASPNRVGFDLMRIMNTRYRIDTFQKTYFVIDSFKQLFDATAPDFAPLYLQLADAQPWGAGDVAPDDLVLNAGDRQGWADTEDV
[9]
  kcat: 18.6 ± 0.1 s^–1

B5: D139A (protein, UniProt P30967 1-297, looked up, variant D139A)
Phenylalanine-4-hydroxylase: MNDRADFVVPDITTRKNVGLSHDANDFTLPQPLDRYSAEDHATWATLYQRQCKLLPGRACDEFMEGLERLEVDADRVPDFNKLNQKLMAATGWKIVAVPGLIPDDVFFEHLANRRFPVTWWLREPHQLDYLQEPDVFHALFGHVPLLINPVFADYLEAYGKGGVKAKALGALPMLARLYWYTVEFGLINTPAGMRIYGAGILSSKSESIYCLDSASPNRVGFDLMRIMNTRYRIDTFQKTYFVIDSFKQLFDATAPDFAPLYLQLADAQPWGAGDVAPDDLVLNAGDRQGWADTEDV
[9]
  fold lower kcat relative to wild-type cPAH: ~100 fold
  kcat: 0.19 ± 0.01 s^–1
